B1: tRNA (parent)
chain: GUUCCGUUGGCGUAAUGGUAACGCGUCUCCCUCCUAAGGAGAAGACUGCGGGUUCGAGUCCCGUACGGAACG

Fewer inactive variants are shown than the library holds.

Variants of B1 are the subject of the series. Briefly: yeast fitness relative to wild type (ratio to wild type); higher = fitter; tRNA-Arg(CCU), competitive growth, 37 C, YPD. In a few lines:
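Variants of the tRNA-Arg(CCU) gene were chemically synthesised with a 3% per-site mutation rate across 69 sites and placed at the native genomic locus in Saccharomyces cerevisiae. Six parallel replicates of the pooled strains were competed in YPD at 37°C for 24 hours, and gene amplicons from the start and end populations were read by 100-nucleotide paired-end sequencing. Darwinian fitness relative to wild type was derived from changes in genotype frequencies. Genotypes required ≥ 100 starting reads, and estimates < 0.5 were set to 0.5.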
In the case of C24U A42U C46A C55U C61G A69C, the yeast fitness was ≤ 0.5. With C24U A42C, the yeast fitness amounted to 0.994. For G25C U35C G58C, the yeast fitness was 0.558. As for C24U U53A, the figure is 0.626; as for U26G C30G, 0.6. For U26A C27U U59C A65G, the yeast fitness came to 0.65. Consider U26C C46U C62U, for which the yeast fitness was determined as 0.718. Take U26A C29G A43G A45U A65U: the yeast fitness was ≤ 0.5.

C24U U26G G51A: the yeast fitness was ≤ 0.5. Under C24U G44C stands 0.825. As to U26A A70U, the yeast fitness is 0.876.

Take C24U C29G C31U U64A: the yeast fitness was ≤ 0.5. For the variant C24U G58A C60G, the yeast fitness was found to be 0.897. Under C24U A36C A43U C61U stands ≤ 0.5; under C24U U28C G48A C61G, ≤ 0.5; under G25A C33G A42G G50A G52A, ≤ 0.5. As for U26A A40U A65C, the figure is 0.662; as for U26C C30U C46A U47G G50A, ≤ 0.5; as for G25C G50A C62G, 0.897. As for G25U A36U G56C A65C G67A, the figure is ≤ 0.5; as for G25A G41A C60G C62G A65G, ≤ 0.5. Regarding U26C U59A, the yeast fitness stood at 0.882. As for U26C U59C, the figure is 0.793; as for U26C G41C C61G A69C, ≤ 0.5.

For G25C C27G C30G C60A, the yeast fitness was ≤ 0.5. Take G25C U35C U59A G67U A69C: the yeast fitness is ≤ 0.5. As for C24U U32A C60U, the figure is ≤ 0.5; as for C24U G25A C30U, 0.684. For G25A U26A, the yeast fitness is 0.839.

Regarding C24U C29U C46U, the yeast fitness is 0.554.

As to G25C A40C G63A, the yeast fitness is 0.69.

For the variant G25C A43G C61U, the yeast fitness is 0.623. Consider U26C A36C A45G U54C, for which the yeast fitness was ≤ 0.5. As for U26C A45G C55A C66U, the figure is 0.701. Consider C24U C31G C60A U64C, for which the yeast fitness was ≤ 0.5. As for G25A A40U G58C, the figure is 0.973; as for U26C C27U U59C, 0.702. For the variant G25A C30G C34A C49G, the yeast fitness was ≤ 0.5.

Take U26A C30A C34A G48C A70U: the yeast fitness was ≤ 0.5. With U26C C62A, the yeast fitness came to 0.762. With C24U C30A C60U, the yeast fitness is ≤ 0.5. As for U26C C27A, the figure is 0.859; as for U26A C29A C31G A65C, 0.566. As for C24U A45C G63A, the yeast fitness came to 0.601. G25A A70C: the yeast fitness worked out at 1.05.

On to G25A C31G A45U C61U, for which the yeast fitness amounted to 0.727. As to G25C C29G C33U G39U A57U, the yeast fitness was ≤ 0.5. C24U C29A A36G C55G A70C: the yeast fitness is ≤ 0.5. With G25C U59A, the yeast fitness came out at 0.804. As for G25A C31A G44C, the figure is 0.597.

Consider U26C C61U C62G, for which the yeast fitness is ≤ 0.5. For G25A C66G, the yeast fitness worked out at 0.962. For the variant U26A G52A, the yeast fitness came out at 0.666.

With C24U A40C G48A, the yeast fitness was 0.634. Under U26A C60U stands 0.744; under U26A G48A C49G A70U, ≤ 0.5; under U26C C60G, 0.642. With U26C G50A, the yeast fitness was 0.932.

Take U26G U28A A43G C49U C61U G67A: the yeast fitness was ≤ 0.5. Under U26G G48C stands 0.805; under U26G G48A, 1.08. As for G25C C30U C61G, the figure is 0.526; as for G25A C29U A65G, 0.704. For U26G G52A, the yeast fitness was 0.816. As for C24U U32A U54A, the figure is ≤ 0.5. Under C24U U28C A40C G68C stands ≤ 0.5; under U26C A40G C66U, 0.563. Under U26C A45G A69U stands 0.647; under G25A A45G G50C, 0.516; under C24G U54G G63A, 0.553. Take G25A C34G G67A: the yeast fitness was ≤ 0.5. With U26G U28A A43G C61U G67A, the yeast fitness came to 0.599. Under G25C C30A stands 0.792; under U26A U59C C66U, 0.564; under G25C C31G C34G G41A C61U A69U, ≤ 0.5. Under G25A G41A stands 0.822; under C24U A37U, 0.652; under G25A G50C, 0.929. On to G25C C31U U32A A70G, for which the yeast fitness is ≤ 0.5. As for G25A G41A G52C, the figure is ≤ 0.5; as for U26G A36G, 0.914. Under G25A C49G stands 0.981; under G25A C34A A40U, ≤ 0.5; under U26G A37C G38A A42G G44C A45G C49U A65U, ≤ 0.5.

Take C24U C34G U35G G38A A45C: the yeast fitness was 0.646. Under U26G C46G C61U stands 0.824. Turning to U26A C49G, the yeast fitness turned out to be 0.616.

Turning to U26A C49U, the yeast fitness was found to be 0.865. For C24U G39A A65U, the yeast fitness turned out to be 0.528. For the variant U26G C33G U35A C55U A65C, the yeast fitness was ≤ 0.5. Under G25C G41C C46U stands 0.579; under C24U C49U U59G G67U, ≤ 0.5. As for C24U C46A A57G, the figure is 0.749; as for G25C A37U, 0.56; as for G25C C27A, 0.678. Consider U26A G68C A69G, for which the yeast fitness was determined as 0.572.

Consider G25A G48A A70U, for which the yeast fitness was 0.81. C24U C55G G67A: the yeast fitness was ≤ 0.5. As for G25C U53A A57U A65U, the yeast fitness is ≤ 0.5. Regarding U26A C66A A70U, the yeast fitness was ≤ 0.5. Turning to G25A C31U U47G C55A A57G A65C A70C, the yeast fitness was ≤ 0.5. As for U26A A36G A70U, the figure is 0.584; as for G25C C31G G51C A65U, ≤ 0.5. As for C24U C46A C62A A69C, the figure is 0.573; as for U26G C49A, 0.703. As for U26G C49G, the figure is 0.851; as for C24U C27A, 0.882; as for C24U G44A C60U C62A, ≤ 0.5.

For C24U A36U C46G C62A A69C, the yeast fitness is ≤ 0.5.

As to G25C U53A C55U, the yeast fitness is ≤ 0.5. Consider U26C G68C, for which the yeast fitness came out at 0.936. Under C24U A42U C61U stands 0.641; under G25A G56A A69C, 0.773.

For U26C C33G A45G, the yeast fitness is ≤ 0.5.

As for U26C C46U G51A, the yeast fitness turned out to be 0.64. Under G25C C46U G50C stands ≤ 0.5. Regarding U26C A42G G67U, the yeast fitness is 0.647. As for U26A A37G C66A, the figure is ≤ 0.5.

Take C24U G25C G56A: the yeast fitness was 0.882. In the case of C24U U59A A65U, the yeast fitness was ≤ 0.5. Under C24U A37G A70U stands 0.536. As for C24U C30G G51A C60U G67A, the yeast fitness is ≤ 0.5. As for G25A U28C, the figure is 0.891. Under C24U G67A stands 0.913. With C24U G63C, the yeast fitness stood at 0.771. For the variant C24U G63A, the yeast fitness worked out at 0.869.

Consider C24U A45C, for which the yeast fitness was determined as 0.971. Take U26C A43U G50A G68A: the yeast fitness was ≤ 0.5. Consider C24U A37G A45U C55U, for which the yeast fitness came out at 0.708.

For the variant G25A C31U A37C G52C, the yeast fitness is ≤ 0.5.

For U26C C27U U54G G56A, the yeast fitness worked out at 0.54. U26A G58C: the yeast fitness was 0.98. As for U26A G58U, the figure is 1.03; as for G25A C46U C66U, 0.778. With G25C C34U G41A C49G A69C, the yeast fitness is ≤ 0.5.

For U26C A43G, the yeast fitness is 1.01. As for U26C A43C, the figure is 0.952. Consider G25A G39A, for which the yeast fitness came to 0.973. Under C24U C34U C66U stands 0.58; under U26C G48C G52C A57C G58A, ≤ 0.5. As for U26A C30A, the yeast fitness was determined as 0.768. As to C24U U32G A40U U64G A65G, the yeast fitness was ≤ 0.5. As for C24U A45C U47A G63A, the figure is ≤ 0.5. Under C24U A37G A43G stands 0.516; under U26A C49G G67C, ≤ 0.5; under U26A C31U A57G, 0.742. As for U26A C29A A45U G58A, the figure is ≤ 0.5; as for C24U C33U C61A A69U, ≤ 0.5.

With U26A U28A C31U G63C, the yeast fitness is ≤ 0.5. As for U26A C27A, the figure is 0.671. Take U26C C27U C62U: the yeast fitness is 0.754.

As to G25C C34U A40G U54A A65G, the yeast fitness was 0.582. As for U26C A42G, the figure is 1.08; as for U26A C55U, 0.65. With G25C G48A C60G, the yeast fitness was ≤ 0.5.

For the variant G25C A65U, the yeast fitness was 1.03. Under G25A A37C A69U stands 0.684; under C24U C29A C33U, ≤ 0.5. In the case of U26A U32C U53A, the yeast fitness is ≤ 0.5. Under C24U U28G G48A stands ≤ 0.5. As for C24U C30G C46G G52A G58A, the figure is 0.559. Under U26A C46G stands 0.973; under U26A C46U G50C U54A, 0.579. With G25A U28G G58A C66G, the yeast fitness came to 0.61. Regarding C24U C27G C55G G68A, the yeast fitness amounted to 0.526. G25C C61U: the yeast fitness worked out at 1.1.

Regarding U26A G38C G58C U64A, the yeast fitness is ≤ 0.5.

The values are drawn from the RNAGym collection of RNA variant scans (doi:10.1126/science.aae0568).
